Experimental data: ChEMBL document CHEMBL1165950, “Design and synthesis of new potent anticancer pyrazoles with high FLT3 kinase inhibitory selectivity” (Bioorg Med Chem, 2010)

Experiments:
Type in all cases: functional
[1] = test system: NCI-H23; experiment: Growth inhibition of human NCI-H23 cells after 48 hrs by sulforhodamine B assay; conditions: NCI-H23, 48 h
Outline: (§1)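 NCI 60-cell screen, five-dose mode. Cells grown in RPMI 1640 with 5% FBS and 2 mM L-glutamine and plated at 5000-40,000 cells/well according to doubling time. After 24 h preincubation, a Tz plate was TCA-fixed. Five concentrations (10-fold or 1/2 log dilutions) were applied for 48 h at 37 °C. SRB staining read at 515 nm. IC50 taken from [(Ti-Tz)/(C-Tz)]×100 = 50.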

[2] = test system: M14; experiment: Growth inhibition of human M14 cells after 48 hrs by sulforhodamine B assay; conditions: M14, 48 h; outline: as §1
[3] = test system: MDA-MB-231; experiment: Cytotoxicity against human MDA-MB-231 cells assessed as cell growth at 10 uM after 48 hrs by sulforhodamine B assay; conditions: MDA-MB-231, 48 h, read-out: Activity
[4] = test system: HCT-116; experiment: Cytotoxicity against human HCT116 cells assessed as cell growth at 10 uM; conditions: read-out: Activity
Outline: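 Single-dose NCI-60 screen at 10 µM. Cells were grown in RPMI 1640 with 5% FBS and 2 mM L-glutamine, then treated for 48 h at 37 °C. Protein was measured by SRB staining with absorbance at 515 nm. Percentage growth was recorded, and inhibition percentage was calculated as 100 minus growth percentage.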

[5] = test system: NCI-H322M; experiment: Cytotoxicity against human NCI-H322M cells assessed as cell growth at 0.01 uM after 48 hrs by sulforhodamine B assay; conditions: read-out: Activity
[6] = test system: HCT-15; experiment: Cytotoxicity against human HCT15 cells assessed as cell growth at 100 nM after 48 hrs by sulforhodamine B assay; conditions: HCT-15, 48 h, read-out: Activity
[7] = test system: MDA-MB-231; experiment: Cytotoxicity against human MDA-MB-231 cells assessed as cell growth at 10 uM; conditions: read-out: Activity
Outline: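 NCI-60 screen: cells grown in RPMI 1640 with 5% FBS and 2 mM L-glutamine, plated at 5000–40,000 cells/well according to doubling time, and preincubated 24 h at 37 °C, 5% CO2. The single 10 µM dose (DMSO stock) was added, then incubated 48 h. Cells were TCA-fixed and stained with 0.4% SRB, read at 515 nm, and growth % calculated against time-zero and control plates.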

[8] = test system: ACHN; experiment: Cytotoxicity against human ACHN cells assessed as cell growth at 0.001 uM after 48 hrs by sulforhodamine B assay; conditions: read-out: Activity
Outline: (§2)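 NCI-60 five-dose screen. Cells were grown in RPMI 1640 with 5% FBS and 2 mM L-glutamine, plated at 5000–40,000 cells/well and preincubated for 24 h. Time-zero plates were TCA-fixed. DMSO-solubilized drug was added at five concentrations (10-fold or ½-log serial dilutions) for 48 h at 37 °C, 5% CO2. Cells were TCA-fixed, stained with 0.4% SRB and read at 515 nm. Percent growth used time-zero, control and test absorbances.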

[9] = test system: DU-145; experiment: Cytotoxicity against human DU145 cells assessed as cell growth at 1 uM after 48 hrs by sulforhodamine B assay; conditions: DU-145, 48 h, read-out: Activity
[10] = test system: UACC-257; experiment: Cytotoxicity against human UACC257 cells assessed as cell growth at 0.001 uM after 48 hrs by sulforhodamine B assay; conditions: UACC-257, 48 h, read-out: Activity
[11] = test system: OVCAR-8; experiment: Growth inhibition of human OVCAR8 cells after 48 hrs by sulforhodamine B assay; conditions: OVCAR-8, 48 h; outline: as §1
[12] = test system: PC-3; experiment: Growth inhibition of human PC3 cells after 48 hrs by sulforhodamine B assay; conditions: PC-3, 48 h; outline: as §1
[13] = test system: A549; experiment: Cytotoxicity against human A549 cells assessed as cell growth at 100 nM after 48 hrs by sulforhodamine B assay; conditions: A549, 48 h, read-out: Activity; outline: as §2
[14] = test system: OVCAR-4; experiment: Cytotoxicity against human OVCAR4 cells assessed as cell growth at 0.01 uM after 48 hrs by sulforhodamine B assay; conditions: OVCAR-4, 48 h, read-out: Activity
[15] = test system: NCI/ADR-RES; experiment: Cytotoxicity against human NCI/ADR-RES cells assessed as cell growth at 0.001 uM after 48 hrs by sulforhodamine B assay; conditions: read-out: Activity
[16] = test system: SN12C; experiment: Cytotoxicity against human SN12C cells assessed as cell growth at 100 nM after 48 hrs by sulforhodamine B assay; conditions: read-out: Activity
[17] = test system: UACC-62; experiment: Cytotoxicity against human UACC62 cells assessed as cell growth at 100 nM after 48 hrs by sulforhodamine B assay; conditions: UACC-62, 48 h, read-out: Activity
[18] = test system: MDA-MB-468; experiment: Cytotoxicity against human MDA-MB-468 cells assessed as cell growth at 0.001 uM after 48 hrs by sulforhodamine B assay; conditions: MDA-MB-468, 48 h, read-out: Activity
[19] = test system: HOP-62; experiment: Growth inhibition of human HOP62 cells after 48 hrs by sulforhodamine B assay; conditions: HOP-62, 48 h; outline: as §1
[20] = test system: IGROV-1; experiment: Cytotoxicity against human IGROV1 cells assessed as cell growth at 0.01 uM after 48 hrs by sulforhodamine B assay; conditions: IGROV-1, 48 h, read-out: Activity
[21] = test system: COLO 205; experiment: Cytotoxicity against human COLO205 cells assessed as cell growth at 10 uM after 48 hrs by sulforhodamine B assay; conditions: COLO 205, 48 h, read-out: Activity
[22] = test system: SK-MEL-2; experiment: Growth inhibition of human SK-MEL-2 cells after 48 hrs by sulforhodamine B assay; conditions: SK-MEL-2, 48 h; outline: as §1
[23] = test system: ACHN; experiment: Growth inhibition of human ACHN cells after 48 hrs by sulforhodamine B assay
Outline: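 NCI five-dose SRB assay in RPMI 1640 with 5% FBS and 2 mM L-glutamine. Cells were preincubated 24 h, then exposed 48 h at 37 °C to five concentrations (10-fold or half-log serial dilutions from DMSO stocks). TCA fixation, SRB staining, and absorbance at 515 nm followed. IC50 was taken where [(Ti−Tz)/(C−Tz)]×100 = 50, with Tz as time-zero cell density.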

[24] = test system: Malme-3M; experiment: Cytotoxicity against human MALME-3M cells assessed as cell growth at 10 uM after 48 hrs by sulforhodamine B assay; conditions: read-out: Activity
[25] = test system: HOP-62; experiment: Cytotoxicity against human HOP62 cells assessed as cell growth at 0.001 uM after 48 hrs by sulforhodamine B assay; conditions: HOP-62, 48 h, read-out: Activity
[26] = Cytotoxicity against human Hs 578T cells assessed as cell growth at 10 uM after 48 hrs by sulforhodamine B assay; conditions: read-out: Activity
[27] = test system: MDA-MB-231; experiment: Cytotoxicity against human MDA-MB-231 cells assessed as cell growth at 100 nM after 48 hrs by sulforhodamine B assay; conditions: MDA-MB-231, 48 h, read-out: Activity
[28] = read-out: LC50 (the source's name)

COc1cc(C)cc(-c2nn(CC#N)cc2-c2ccc(-c3cccc(C(C)=O)c3)nc2)c1
GI50 [1]: 3.45 µM | TGI [1]: 84 µM | CC50 [1, 28]: > 100 µM | GI50 [2]: 1.17 µM | TGI [2]: 3.3 µM | growth at 10 µM [3]: 1% | growth at 10 µM [4]: 10.3% | growth at 0.01 µM [5]: 91% | growth at 0.1 µM [6]: 69% | growth at 10 µM [7]: 34.8% | growth at 0.001 µM [8]: 93% | growth at 1 µM [9]: -38% | growth at 0.001 µM [10]: 94% | GI50 [11]: 3.16 µM | TGI [11]: 35.2 µM | CC50 [11, 28]: > 100 µM | GI50 [12]: 3.45 µM | LC50 (concentration giving 50% net cell kill) [12]: > 100 µM | TGI [12]: > 100 µM | growth at 0.1 µM [13]: 91% | growth at 0.01 µM [14]: 97% | growth at 0.001 µM [15]: 99% | growth at 0.1 µM [16]: 91% | growth at 0.1 µM [17]: 71% | growth at 0.001 µM [18]: 83% | GI50 [19]: 3.07 µM | LC50 (50% lethal concentration) [19]: > 100 µM | TGI [19]: 36.9 µM | growth at 0.01 µM [20]: 92% | growth at 10 µM [21]: -62% | GI50 [22]: 3.73 µM | TGI [22]: 41.3 µM | CC50 [22, 28]: > 100 µM | GI50 [23]: 4.19 µM | LC50 (concentration giving 50% net cell kill) [23]: > 100 µM | TGI [23]: > 100 µM | growth at 10 µM [24]: -1% | growth at 0.001 µM [25]: 84% | growth at 10 µM [26]: -57% | growth at 0.1 µM [27]: 85%
